# Legend:
# Rattus norvegicus [1] = assay: Effect of compound on relative liver weight in 3rd group of normal chow-fed male rats after a dose of 5 mg/kg/day; type: functional
# How it was run: (§1)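 Chow-fed male Sprague–Dawley CD rats, 60–80 g, dosed by oral gavage once daily for 4 days in 1.3% Tween 80/0.25% CMC. Fasted overnight and sacrificed 24 h after the last dose. Liver weight expressed as % of body weight at termination. Six per group, mean ± SEM.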
# Cricetinae gen. sp. [2] = assay: Effect of compound on thyroxine levels in 3rd group of cholesterol-fed male hamsters at 30 mg/kg/day after 14 days of treatment; conditions: Mesocricetus auratus
# Rattus norvegicus [3] = assay: Effect of compound on very low-density lipoprotein cholesterol levels in 4th group of normal chow-fed male rats after a dose of 10 mg/kg/day; type: functional, organism-based
# How it was run: (§2)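 Male Sprague–Dawley CD rats (60–80 g) on Purina 5001 chow with a reverse 12 h light/dark cycle. Dosed once daily by oral gavage for 4 days, suspended in 1.3% Tween 80 / 0.25% CMC. Fasted overnight and bled 24 h after the last dose. Serum TC and glycerol-blanked TG measured enzymatically; VLDL-C by FPLC fractionation with cholesterol assay. n=6, mean ± SEM.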
# Cricetinae gen. sp. [4] = assay: Effect of compound on alkaline phosphatase (ALKP) levels in 1st group of cholesterol-fed male hamsters at 3 mg/kg/day after 14 days of treatment; conditions: Mesocricetus auratus
# Rattus norvegicus [5] = assay: Effect of compound on alkaline phosphatase (ALKP) levels in 2nd group of normal chow-fed male rats after a dose of 2 mg/kg/day; type: functional, organism-based
# How it was run: (§3)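 Male Sprague–Dawley CD rats (60–80 g) on standard chow under a reversed 12 h light/dark cycle. Compound was suspended in 1.3% Tween 80/0.25% CMC and given as a single daily oral gavage dose for 4 days. Rats were fasted overnight and killed 24 h after the last dose. Serum ALT, AST, ALKP and LDH were read on a clinical analyzer. Weight gain was start versus end weight. Mean ± SEM, n = 6.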
# Rattus norvegicus [6] = assay: Effect of compound on liver weight in 5th group of normal chow-fed male rats after a dose of 20 mg/kg/day; type: functional
# How it was run: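 Male Sprague–Dawley CD rats, 60–80 g, on chow with a reverse 12 h light/dark cycle. Given one oral gavage dose daily for 4 days, suspended in 1.3% Tween 80/0.25% CMC. Fasted overnight and sacrificed 24 h after the last dose for blood and liver. Serum liver enzymes read on a clinical analyzer. Six per group, mean ± SEM.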
# Cricetinae gen. sp. [7] = assay: Percent change in triglycerides following oral administration of compound in hypercholesterolemic hamsters at 100 mg/kg/day for 14 days; type: functional
# How it was run: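 Male Syrian Golden hamsters pre-fed chow plus 0.25% cholesterol for 2 weeks and kept on it. Dosed 100 mg/kg/day by oral gavage in 2% Tween 80/saline for 14 days. Serum total cholesterol and glycerol-blanked triglycerides read enzymatically; lipoproteins separated by FPLC with cholesterol measured in each fraction. % change versus vehicle controls; six per group, p < 0.05.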
# Rattus norvegicus [8] = assay: Effect of compound on relative liver weight in 2nd group of normal chow-fed male rats after a dose of 2 mg/kg/day; type: functional; how it was run: as §1
# Rattus norvegicus [9] = assay: Effect of compound on lactic dehydrogenase (LDH) levels in 2nd group of normal chow-fed male rats after a dose of 2 mg/kg/day; type: functional, organism-based; how it was run: as §3
# Cricetinae gen. sp. [10] = assay: Effect of compound on thyroxine levels in 2nd group of cholesterol-fed male hamsters at 10 mg/kg/day after 14 days of treatment; conditions: Mesocricetus auratus
# Rattus norvegicus [11] = assay: Effect of compound on serum high-density lipoprotein cholesterol concentration in chow-fed male rats at a dose of 5 mg/kg/day; type: functional, organism-based
# How it was run: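 Separate dose-response study in male Sprague–Dawley CD rats, 60–80 g, on chow. Oral gavage once daily for 4 days in 1.3% Tween 80 / 0.25% CMC; fasted overnight, bled 24 h after last dose. Apo-A1 by ELISA with rabbit anti-rat primary, alkaline phosphatase-conjugated anti-rabbit IgG and p-nitrophenyl phosphate substrate. HDL-C by FPLC fractionation. Mean ± SEM, six per group.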
# Rattus norvegicus [12] = assay: Effect of compound on alanine aminotransferase (ALT) levels in 3rd group of normal chow-fed male rats after a dose of 5 mg/kg/day; type: functional, organism-based; how it was run: as §3
# Cricetinae gen. sp. [13] = assay: Effect of compound on triglycerides level in 3rd group of cholesterol-fed male hamsters at 30 mg/kg/day after 14 days of treatment; conditions: Mesocricetus auratus
# Rattus norvegicus [14] = assay: Effect of compound on low-density lipoprotein cholesterol levels in 1st group of normal chow-fed male rats after a dose of 1 mg/kg/day; type: functional, organism-based
# How it was run: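 Male Sprague–Dawley CD rats, 60–80 g, on standard chow with reverse 12 h light/dark cycle. One oral gavage dose daily for 4 days, suspended in 1.3% Tween 80 and 0.25% CMC. Fasted overnight; sacrificed 24 h after the last dose. Serum TC on clinical analyzer, lipoproteins by FPLC with cholesterol per fraction, T4 on analyzer. Mean ± SEM, six rats per group.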
# Cricetinae gen. sp. [15] = assay: Effect of compound on aspartate aminotransferase (AST) levels in 4th group of cholesterol-fed male hamsters at 100 mg/kg/day after 14 days of treatment; conditions: Mesocricetus auratus
# Cricetinae gen. sp. [16] = assay: Effect of compound on aspartate aminotransferase (AST) levels in 1st group of cholesterol-fed male hamsters at 3 mg/kg/day after 14 days of treatment; conditions: Mesocricetus auratus
# Rattus norvegicus [17] = assay: Effect of compound on triglyceride levels in 4th group of normal chow-fed male rats after a dose of 10 mg/kg/day; type: functional, organism-based; how it was run: as §2
# Rattus norvegicus [18] = assay: Effect of compound on gain in body weight in 1st group of normal chow-fed male rats after a dose of 1 mg/kg/day; type: functional; how it was run: as §3
# Mesocricetus auratus [19] = assay: Effect of compound on alanine aminotransferase (ALT) levels in 3rd group of cholesterol-fed male hamsters at 30 mg/kg/day after 14 days of treatment
# Rattus norvegicus [20] = assay: Effect of compound on alanine aminotransferase (ALT) levels in 6th group of normal chow-fed male rats after a dose of 50 mg/kg/day; type: functional, organism-based; how it was run: as §3
# Rattus norvegicus [21] = assay: Effect of compound on gain in body weight in 2nd group of normal chow-fed male rats after a dose of 2 mg/kg/day; type: functional; how it was run: as §3
# [22] = Effect on serum lipids in 1st group of cholesterol-fed male hamsters at 3 mg/kg/day after 14 days of treatment was evaluated as ratio of total cholesterol levels to high-density lipoprotein cholesterol levels; type: functional
# How it was run: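 Male Syrian Golden hamsters on chow plus 0.25% cholesterol, 2 weeks before and during dosing. Oral gavage for 14 days in 2% Tween 80/saline. Fasted 4 h before sacrifice. Serum total cholesterol measured enzymatically; HDL-C from cholesterol in FPLC lipoprotein fractions; TC/HDL-C ratio calculated. Six per group, mean ± SEM.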
# Mesocricetus auratus [23] = assay: Effect of compound on gain in body weight in 2nd group of cholesterol-fed male hamsters at 10 mg/kg/day after 14 days of treatment
# Rattus norvegicus [24] = assay: Effect of compound on high-density lipoprotein cholesterol levels in 2nd group of normal chow-fed male rats after a dose of 2 mg/kg/day; type: functional, organism-based
smiles,measurement,setting,value
CCN1CC(=O)N(c2cc(Cl)ccc2C)C1=S,Relative liver weight,Rattus norvegicus [1],3.8%
same,Serum level,Cricetinae gen. sp. [2],4.73 µg/dL
same,Serum level,Rattus norvegicus [3],3.4 mg/dL
same,Level,Cricetinae gen. sp. [4],154 U l-1
same,Level,Rattus norvegicus [5],373 U l-1
same,Liver weight,Rattus norvegicus [6],8.2 g
same,Change,Cricetinae gen. sp. [7],-34%
same,Relative liver weight,Rattus norvegicus [8],3.9%
same,Level,Rattus norvegicus [9],692 U l-1
same,Serum level,Cricetinae gen. sp. [10],5.73 µg/dL
same,Serum level,Rattus norvegicus [11],52.4 mg/dL
same,Level,Rattus norvegicus [12],62 U l-1
same,Serum level,Cricetinae gen. sp. [13],433 mg/dL
same,Serum level,Rattus norvegicus [14],5.7 mg/dL
same,Level,Cricetinae gen. sp. [15],424 U l-1
same,Level,Cricetinae gen. sp. [16],312 U l-1
same,Serum level,Rattus norvegicus [17],21 mg/dL
same,Body weight,Rattus norvegicus [18],26.3 g
same,Level,Mesocricetus auratus [19],112 U l-1
same,Level,Rattus norvegicus [20],62 U l-1
same,Body weight,Rattus norvegicus [21],28.5 g
same,Ratio,[22],3.14
same,Body weight,Mesocricetus auratus [23],9.5 g
same,Serum level,Rattus norvegicus [24],41 mg/dL
